The source of these data is ChEMBL document CHEMBL4725346, “Syntheses and Evaluation of New Bisacridine Derivatives for Dual Binding of G-Quadruplex and i-Motif in Regulating Oncogene c-myc Expression” (J Med Chem, 2020).

pIC50, pKd: −log10 of the molar value. The source made the active and inactive calls. No cut-off for these calls is given here.

A short description of series [1]: Binding affinity to 5'-biotin labeled c-myc promoter i-motif DNA Py33 (unknown origin) by surface plasmon resonance method. The essentials:
(§1)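 SPR: 5'-biotin DNA diluted to 1 μM and captured (1000 RU) on a sensor chip, with a blank cell as reference. Running buffers: Py33 in 20 mM MES pH 5.8, 100 mM KCl, 0.05% Tween-20; Pu27 and duplex in 50 mM Tris-HCl pH 7.4, 100 mM KCl. Six ligand concentrations serially diluted from DMSO stock. Association 260 s, dissociation 300 s at 25 °C; NaOH regeneration; blank sensorgrams subtracted.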
(In general: In SPR one partner is held on a chip, and binding of the other changes the refractive index at the surface.)

Series [2] deals with Quadruplex DNA. The series can be described thus: Stabilization of 5'-FAM/3'-TAMRA labeled c-myc promoter G-quadruplex DNA FPu22T (unknown origin) assessed as change in melting temperature at 1 uM by FRET assay (reference value: 66.5 degreeC). The series is classed as nucleic-acid assay. The gist of the method:
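FRET melting of dual FAM/TAMRA-labelled FPu22T annealed in 10 mM Tris-HCl pH 7.4 with KCl. Final 0.2 µM DNA with or without ligand. Excitation 470 nm, emission 530 nm, read every 1 °C over 37–99 °C on a real-time PCR cycler. ΔTm = Tm(DNA+ligand) − Tm(DNA).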

Series [3] concerns Quadruplex DNA. Put plainly: Binding affinity to c-myc promoter G-quadruplex/i-motif in human SiHa cells assessed as reduction in c-myc expression incubated for 24 hrs by Western blot analysis. Type of series: cell-based. The essentials: (§2)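 SiHa cells treated 24 h at 0, 0.625, 1.25 and 2.5 μM, then lysed in buffer with 1 mM PMSF. Protein measured by BCA, equal loads run on 8% gel and blotted to PVDF. Probed with anti-c-MYC and anti-β-actin (loading control), HRP anti-rabbit secondary, chemiluminescence read-out.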
Background: Immunoblotting shows a protein as a band on a membrane.

Series [4] is described as follows: Stabilization of c-myc promoter i-motif DNA Py33 (unknown origin) assessed as effect on melting temperature at 5 uM by CD spectroscopy. The gist of the method:
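CD melting: Py33 at 1 µM in 1× BPES pH 6.4, with or without ligand. Annealed at 95 °C for 5 min, slowly cooled, then heated at 1 °C/min while monitoring 260 nm. Tm obtained by curve fitting.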

In series [5] the test system is Quadruplex DNA. Put plainly: Binding affinity to c-myc promoter G-quadruplex/i-motif in human SiHa cells assessed as reduction in c-myc mRNA level at 5 uM incubated for 24 hrs by qRT-PCR analysis. The series is classed as cell-based. The arrangement: scale not given: the % may be the effect or the level left. On the technique in general: In qPCR the cycle at which signal appears reflects the starting amount.

A further series has as its system SiHa. The series can be described thus: Antiproliferative activity against human SiHa cells after 48 hrs by MTT assay. The series is classed as functional, cell-based. The gist of the method:
(§3)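 Cells seeded at 5.0×10^3 per well, pre-incubated 12 h at 37 °C, 5% CO2, then exposed to compounds for 48 h; DMSO-only control. MTT (2.5 mg/mL) added for 4 h, formazan dissolved in DMSO, absorbance at 570 nm. Each dose tested in triplicate; IC50 from percentage survival relative to negative control.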

A further series has as its system HeLa. The series can be described thus: Antiproliferative activity against human Hela cells after 48 hrs by MTT assay. Type of series: functional, cell-based. The essentials:
as §3

The next series has as its system Huh-7. The series can be described thus: Antiproliferative activity against human Huh-7 cells after 48 hrs by MTT assay. The conditions noted are these: Huh-7, 48 h. The series is classed as functional, cell-based. The gist of the method: as §3
Series [6] concerns Quadruplex DNA. The series can be described thus: Binding affinity to c-myc promoter G-quadruplex/i-motif in human SiHa cells assessed as reduction in c-myc mRNA level at 1.25 uM incubated for 24 hrs by qRT-PCR analysis. The series is classed as cell-based. The arrangement: scale not given: the % may be the effect or the level left. The essentials: (§4)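 SiHa cells at 0, 0.625, 1.25 and 2.5 μM for 24 h; DMSO control. Total RNA extracted with TRIzol. 1.5 μg RNA reverse-transcribed with oligo dT18 and M-MLV (42 °C 60 min). PCR of 30 cycles (95/58/72 °C), products run on 1.2% agarose. β-actin as internal control; three repeats.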

Series [7] concerns Quadruplex DNA. The series can be described thus: Binding affinity to c-myc promoter G-quadruplex/i-motif in human SiHa cells assessed as reduction in c-myc expression at 2.5 uM incubated for 24 hrs by Western blot analysis. Type of series: cell-based. Further details: scale not given: the % may be the effect or the level left. The essentials: as §2
A short description of series [8]: Stabilization of 5'-FAM/3'-TAMRA labeled hairpin DNA F10T (unknown origin) assessed as change in melting temperature at 1 uM by FRET assay (reference value: 59.1 degreeC).
For series [9], the system named is Quadruplex DNA. The series can be described thus: Binding affinity to c-myc promoter G-quadruplex/i-motif in human SiHa cells assessed as reduction in c-myc expression at 1.25 uM incubated for 24 hrs by Western blot analysis. The series is classed as cell-based. Further details: scale not given: the % may be the effect or the level left. The essentials: as §2

The test system of a further series is HCT-116. The series can be described thus: Antiproliferative activity against human HCT-116 cells after 48 hrs by MTT assay. The series is classed as functional, cell-based. Particulars: HCT-116, 48 h. The essentials: as §3
In series [10] the test system is Quadruplex DNA. The series can be described thus: Binding affinity to c-myc promoter G-quadruplex/i-motif in human SiHa cells assessed as reduction in c-myc expression at 5 uM incubated for 24 hrs by Western blot analysis. Further details: scale not given: the % may be the effect or the level left. Type of series: cell-based.
A short description of series [11]: Stabilization of 5'-FAM/3'-TAMRA labeled c-myc promoter i-motif DNA FPy33T (unknown origin) assessed as change in melting temperature at 1 uM by FRET assay (reference value: 53.2 degreeC). The gist of the method:
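FRET melting of dual FAM/TAMRA-labelled FPy33T annealed in 1× BPES (30 mM potassium phosphate, 1 mM EDTA, 100 mM KCl), pH 5.5. Final 0.2 µM DNA with or without ligand. Excitation 470 nm, emission 530 nm, read every 1 °C over 37–99 °C. ΔTm taken against DNA alone.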

In series [12] the test system is Quadruplex DNA. Put plainly: Binding affinity to c-myc promoter G-quadruplex/i-motif in human SiHa cells assessed as reduction in c-myc mRNA level incubated for 24 hrs by qRT-PCR analysis. The series is classed as cell-based. The conditions noted are these: dose microM 0.625-2.5, time 24.0 hrs. The essentials:
as §4

The target in a further series is dsDNA. Put plainly: Binding affinity to 5'-biotin labeled duplex DNA (unknown origin) by surface plasmon resonance method. The series is classed as nucleic-acid assay. The gist of the method: as §1
A further series deals with U2OS. Put plainly: Antiproliferative activity against human U2OS cells after 48 hrs by MTT assay. The series is classed as functional, cell-based. The gist of the method: as §3
In series [13] the test system is Quadruplex DNA. The series can be described thus: Stabilization of c-myc promoter G-quadruplex DNA Pu27 (unknown origin) assessed as effect on melting temperature at 5 uM by CD spectroscopy. The series is classed as nucleic-acid assay. The gist of the method: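 CD melting: Pu27 diluted to 1 µM in 10 mM Tris-HCl, 5 mM KCl, pH 7.4, with or without ligand. Annealed at 95 °C for 5 min, slowly cooled, then heated at 1 °C/min while monitoring 260 nm. Tm obtained by curve fitting.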

The test system of series [14] is Quadruplex DNA. Put plainly: Binding affinity to c-myc wild-type promoter G-quadruplex/i-motif (unknown origin) expressed in human SiHa cells assessed as reduction in c-myc transcription by measuring decrease in ratio of renilla/firefly luciferase activity at 1/3 IC50 after 48 hrs by dual-luciferase reporter assay. Type of series: cell-based. The gist of the method:
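SiHa cells transfected with 200 ng psiCHECK2 plasmid carrying wild-type, mutant or deleted c-myc promoter. Compounds added 8 h after transfection, then incubated 48 h at 37 °C. Cells washed with ice-cold PBS; Renilla/firefly activity ratio read by dual-luciferase assay.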

The subject of series [15] is Quadruplex DNA. The series can be described thus: Binding affinity to c-myc promoter G-quadruplex/i-motif in human SiHa cells assessed as reduction in c-myc mRNA level at 2.5 uM incubated for 24 hrs by qRT-PCR analysis. Type of series: cell-based. Further details: scale not given: the % may be the effect or the level left. The essentials:
as §4

A short description of series [16]: Drug uptake in human SiHa cells. Type of series: ADME, cell-based.
Series [17] has as its target Quadruplex DNA. The series can be described thus: Binding affinity to 5'-biotin labeled c-myc promoter G-quadruplex DNA Pu27 (unknown origin) by surface plasmon resonance method. The series is classed as nucleic-acid assay. The essentials: as §1
The subject of another series is A-375. The series can be described thus: Antiproliferative activity against human A-375 cells after 48 hrs by MTT assay. Type of series: functional, cell-based. The conditions noted are these: A-375, 48 h. The gist of the method: as §3
The subject of series [18] is Quadruplex DNA. Put plainly: Stabilization of c-myc promoter G-quadruplex DNA Pu27 (unknown origin) in pH 7.4 Tris-HCl buffer by CD spectroscopy. Type of series: nucleic-acid assay. The essentials: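 Pu27 at 1 µM in 10 mM Tris-HCl pH 7.4, with or without ligand. Annealed at 95 °C for 5 min, cooled to room temperature, stored at 4 °C overnight. CD spectra taken in a 4 mm cuvette over 230–350 nm, three scans averaged, smoothed and buffer-baseline corrected.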

The next series concerns A549. The series can be described thus: Antiproliferative activity against human A549 cells after 48 hrs by MTT assay. The conditions noted are these: A549, 48 h. The series is classed as functional, cell-based. The gist of the method:
as §3

In the next series the test system is ssDNA. Put plainly: Binding affinity to 5'-biotin labeled single-stranded DNA Py33 (unknown origin) at <=50 uM by surface plasmon resonance method. The series is classed as nucleic-acid assay.

The pKd is the Kd on a negative log10 scale, so that one unit is a factor of ten. As a reminder, the ΔTm is the change in melting temperature against a reference sample. As a reminder, the pIC50 is −log10 of the IC50, conventionally taken in molar units. Turning to `Cc1ccc2nc3ccc(C)cc3c(NCCOCCOCCNc3c4cc(C)ccc4nc4ccc(C)cc34)c2c1`, the pKd in series [1] is 4.58; at dsDNA it was 4.66; on Quadruplex DNA [17], 5.44. Also, the thermal shift (ΔTm) was found to be 13.5 °C with Quadruplex DNA [2], 2.3 °C in [8] and 1 °C in [11]. Further, the Activity entry was “Dose-dependent effect” in the series with Quadruplex DNA [3]; 79.8% in the series on Quadruplex DNA [5]; 32.6% in the series on Quadruplex DNA [6]; 42.2% in the series with Quadruplex DNA [7]; 25.3% in the series with Quadruplex DNA [9]; 62.3% with Quadruplex DNA [10]. In addition, the Activity entry with Quadruplex DNA [12] is “Dose-dependent effect”; with Quadruplex DNA [15], 55.8%. Further, the outcome in series [4] was inactive. Besides, the pIC50 is 6.25 in the series with SiHa; 5.87 in the series on HeLa; 5.71 in the series on Huh-7; 5.67 with HCT-116; 5.91 in the series with U2OS; 5.76 in the series with A-375. In the series with A549, this compound had a pIC50 of 5.65. For the same compound, the result in the series on Quadruplex DNA [13], in the series on Quadruplex DNA [14] and in the series with Quadruplex DNA [18] was Active. In series [16], the Drug uptake entry is given as “Active”.

Turning to `c1ccc2c(NCCNCCNc3c4ccccc4nc4ccccc34)c3ccccc3nc2c1`, the pKd in series [1] is 4.91; on dsDNA, 5.19; on Quadruplex DNA [17] it was 5.33. Besides, the thermal shift (ΔTm) in the series with Quadruplex DNA [2] was determined as 15.2 °C; in [8] it was 2.5 °C; in series [11], 0.7 °C. Also, the pIC50 in the series on SiHa was 4.92; in the series with HeLa, 4.86; in the series with Huh-7, 4.70; with HCT-116 it was 4.96; with U2OS, 5.26; in the series with A-375, 5.16. Besides, the pIC50 in the series with A549 was 5.01. In addition, the outcome in the series on ssDNA was inactive.
